Tests used:
G-361 [1] = test: Cytotoxicity against human G361 cells pretreated for 4 hrs followed by light irradiation of 10 J/cm2 at 414 nm measured after 68 hrs by MTT assay; assay type: functional, cell-based; settings: G-361, light or radiation study
How it was run: (§1)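 Cells grown in phenol red-free DMEM with 10 % FBS, penicillin/streptomycin, 37 °C, 5 % CO₂. Compound added 24 h after plating and incubated 4 h. Irradiated cells received 414 nm LED light at 20 mW/cm², 10 J/cm², then were incubated 20 h or 68 h more. Dark plates were run in parallel without irradiation. MTT was added for 4 h, formazan dissolved in 10 % SDS, absorbance read at 570 nm. EC50 ± SD.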

G-361 [2] = test: Cytotoxicity against human G361 cells under dark condition measured after 72 hrs by MTT assay; assay type: functional, cell-based; settings: G-361, 72 h; how it was run: as §1
[3] = Cytotoxicity against human BJ cells under dark condition measured after 72 hrs by MTT assay; assay type: toxicity, cell-based; how it was run: as §1

| Compound | EC50 (G-361 [1]) [µM] | EC50 (G-361 [2]) [µM] | EC50 at 72 h [3] [µM] |
| --- | --- | --- | --- |
| CCN(CC)c1ccc(/C=C/C2=Nc3ccc4ccccc4c3C2(C)C)cc1 | > 10 | > 10 |  |
| CC1(C)C(/C=C/c2ccccc2[N+](=O)[O-])=Nc2ccc3ccccc3c21 | 1.1 | 7.8 | > 10 |
| CC1(C)C(/C=C/c2cc([N+](=O)[O-])ccc2Cl)=Nc2ccc3ccccc3c21 | 7.9 | > 10 |  |
| CC1(C)C(/C=C/c2cccc(C(F)(F)F)c2)=Nc2ccc3ccccc3c21 | 1.3 | 7.6 | > 10 |
| CC1(C)C(/C=C/c2ccc(C#N)c(F)c2)=Nc2ccc3ccccc3c21 | 0.6 | 6.2 | 7.2 |
| CC1(C)C(/C=C/c2cccc(C#N)c2)=Nc2ccc3ccccc3c21 | 0.9 | 3.7 |  |
| CC1(C)C(/C=C/c2ccc(F)cc2)=Nc2ccc3ccccc3c21 | 4.1 | 7.3 |  |
| CC1(C)C(/C=C/c2ccc(C#N)cc2)=Nc2ccc3ccccc3c21 | 0.5 | 5.1 | 6.7 |
| CC1(C)C(/C=C/c2ccc(F)c(C#N)c2)=Nc2ccc3ccccc3c21 | 1.4 | 6.9 |  |
| CC1(C)C(/C=C/c2ccc(F)c([N+](=O)[O-])c2)=Nc2ccc3ccccc3c21 | 1.8 | 7.9 |  |
| CC1(C)C(/C=C/c2ccc(C(F)(F)F)cc2)=Nc2ccc3ccccc3c21 | 0.9 | 4 |  |
| CC1(C)C(/C=C/c2ccc(Br)cc2)=Nc2ccc3ccccc3c21 | 1.3 | 7.6 | > 10 |
| COc1ccc(/C=C/C2=Nc3ccc4ccccc4c3C2(C)C)cc1 | 5.2 | 9.5 |  |
| Cc1ccc(/C=C/C2=Nc3ccc4ccccc4c3C2(C)C)cc1[N+](=O)[O-] | 0.9 | 6.6 | 8 |
| CC1(C)C(/C=C/c2ccccc2)=Nc2ccc3ccccc3c21 | 2.8 | 6.5 |  |
| CC1(C)C(/C=C/c2ccc(Cl)c([N+](=O)[O-])c2)=Nc2ccc3ccccc3c21 | 0.3 | 7.2 | > 10 |
| CC1(C)C(/C=C/c2cc(C(F)(F)F)cc(C(F)(F)F)c2)=Nc2ccc3ccccc3c21 | 1.3 | > 10 | > 10 |
| CC1(C)C(/C=C/c2ccc([N+](=O)[O-])cc2)=Nc2ccc3ccccc3c21 | 0.8 | 5.7 | 6 |
| CN(C)c1ccc(/C=C/C2=Nc3ccc4ccccc4c3C2(C)C)cc1 | > 10 | > 10 |  |
| CC1(C)C(/C=C/c2cccc([N+](=O)[O-])c2)=Nc2ccc3ccccc3c21 | 0.4 | 2.9 | 5 |

Source: ChEMBL document CHEMBL6071149, “Synthesis and photo-induced anticancer activity of new 2-phenylethenyl-1H-benzo[e]indole dyes” (Eur J Med Chem, 2024)
